Results on 37 compounds are retold here after ChEMBL document CHEMBL1158468, “Synthesis, structure-activity relationships, and in vivo evaluation of N3-phenylpyrazinones as novel corticotropin-releasing factor-1 (CRF1) receptor antagonists” (J Med Chem, 2009).

This assay concerns the target T1, Corticotropin-releasing factor receptor 1 (Rattus norvegicus, UniProt P35353).
T1 sequence (P35353 whole entry): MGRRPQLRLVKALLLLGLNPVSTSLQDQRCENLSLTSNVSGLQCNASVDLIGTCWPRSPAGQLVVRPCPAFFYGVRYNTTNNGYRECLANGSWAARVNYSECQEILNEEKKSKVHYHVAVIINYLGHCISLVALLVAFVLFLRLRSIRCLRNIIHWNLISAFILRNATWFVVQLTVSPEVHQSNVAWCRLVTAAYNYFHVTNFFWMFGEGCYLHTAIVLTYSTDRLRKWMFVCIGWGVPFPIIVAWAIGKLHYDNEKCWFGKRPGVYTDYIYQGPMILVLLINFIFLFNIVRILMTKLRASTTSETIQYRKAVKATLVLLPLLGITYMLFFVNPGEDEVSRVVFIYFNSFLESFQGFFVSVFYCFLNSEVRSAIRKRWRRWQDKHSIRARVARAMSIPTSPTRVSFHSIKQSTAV
As to the kind of experiment: Displacement of [125I]Tyr-ovine-CRF from CRF1 receptor in rat frontal cortex homogenate by gamma counting. The format is tissue-based. Summed up:
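Washed homogenates of frozen rat frontal cortex (CRF1, 25 μg/well) or porcine choroid plexus (CRF2, 10 μg/well) in 50 mM Hepes pH 7.0, 10 mM MgCl2, 2 mM EGTA, protease inhibitors, 0.005% Triton X-100. Ligand 150 pM 125I-ovine-CRF (CRF1) or 100 pM 125I-sauvagine (CRF2). Incubation 2 h at 21 °C, then filtration and gamma counting. Nonspecific binding: 1 μM CRF1 reference antagonist or 1 μM α-helical CRF(9-41). IC50 from 5- or 10-point curves by nonlinear regression.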
For orientation: In a radioligand displacement assay an active substance lowers the binding of a labelled ligand.
As usually defined, the IC50 is the midpoint of a concentration-inhibition curve. The compound `C#Cc1cn([C@H](C)C2CC2)c(=O)c(Nc2ccc(OC)nc2C(F)(F)F)n1` showed an IC50 of 5.6 nM.

Turning to `COc1cc(Cl)c(Nc2nc(Cl)cn([C@H](C)C3CC3)c2=O)c(Cl)c1`, the IC50 was found to be 1.1 nM.

Compound `COC[C@@H](C)n1cc(Cl)nc(Nc2c(C)cc(C)cc2C)c1=O` came in with an IC50 of 12 nM.

Take `COCC(COC)n1cc(Cl)nc(Nc2c(C)cc(C)cc2C)c1=O`: the IC50 turned out to be 16 nM.

As for `COC[C@@H](C1CC1)n1cc(Cl)nc(Nc2cc(C)c(O)cc2C)c1=O`, the IC50 turned out to be 280 nM. Against the preceding compound, the IC50 is about 18-fold higher.

`CCN(c1c(Cl)cc(OC)cc1Cl)c1nccn([C@H](C)C2CC2)c1=O` displayed an IC50 of 34 nM.

The compound `COC[C@@H](C)n1cc(Cl)nc(Nc2cc(C)c(OC)cc2C)c1=O` gave an IC50 of 1.7 nM. This IC50 lies about 20-fold lower than the previous one.

As for `CCC(C1CC1)n1cc(Cl)nc(Nc2c(Cl)cc(C#N)cc2Cl)c1=O` (single isomer, unassigned), the IC50 came to 2.8 nM.

Compound `CC[C@H](C1CC1)n1cc(Cl)nc(Nc2c(C)cc(C)cc2C)c1=O` came in with an IC50 of 0.63 nM. Against the preceding compound, the IC50 is about 4.4-fold lower.

With `CC[C@H](C1CC1)n1cc(Cl)nc(N(CC)c2c(C)cc(C)cc2C)c1=O`, the half-maximal inhibitory concentration (IC50) is 4.6 nM.

`C[C@@H](C1CC1)n1cc(Cl)nc(Nc2c(Cl)cc(C#N)cc2Cl)c1=O` gave an IC50 of 6.3 nM.

`COc1ccc(Nc2nccn([C@H](C)C3CC3)c2=O)c(C(F)(F)F)n1` had an IC50 of 150 nM.

In turn, `CCCC(CCC)n1cc(Cl)nc(Nc2cc(C)c(OC)cc2C)c1=O` gave an IC50 of 0.62 nM.

On to `COc1ccc(Nc2nc(C#N)cn([C@H](C)C3CC3)c2=O)c(C(F)(F)F)n1`, for which the IC50 turned out to be 6.7 nM.

Consider `CCC(CC)Cn1cc(Cl)nc(Nc2c(C)cc(C)cc2C)c1=O`, for which the IC50 was 39 nM.

Take `CC[C@H](C1CC1)n1cc(Cl)nc(Nc2cc(C)c(C)cc2C)c1=O`: the IC50 was found to be 2.4 nM.

`Cc1cc(C)c(Nc2nc(Cl)cn([C@@H](CO)C3CC3)c2=O)c(C)c1` displayed an IC50 of 35 nM.

In turn, `C=Cc1cn([C@H](C)C2CC2)c(=O)c(Nc2ccc(OC)nc2C(F)(F)F)n1` returned an IC50 of 1200 nM.

For the compound `CCC(CC)n1cc(Cl)nc(Nc2cc(C)c(OC)cc2C)c1=O`, the IC50 was found to be 0.8 nM.

In turn, `COc1ccc(Nc2nc(C)cn([C@H](C)C3CC3)c2=O)c(C(F)(F)F)n1` showed an IC50 of 3.8 nM.

`COC[C@@H](C1CC1)n1cc(Cl)nc(Nc2c(C)cc(C)cc2C)c1=O` yielded an IC50 of 1.3 nM.

As for `CCC(CC)n1cc(Cl)nc(Nc2c(C)cc(C)cc2C)c1=O`, the IC50 came to 2.9 nM.

On to `CC[C@H](C1CC1)n1cc(Cl)nc(Nc2c(Cl)cc(C#N)cc2Cl)c1=O`, for which the IC50 worked out at 1.2 nM.

Regarding `CC[C@H](C1CC1)n1cc(Cl)nc(Nc2c(C)cc(OC)cc2C)c1=O`, the concentration for half-maximal inhibition (IC50) was 0.52 nM.

The compound `CC[C@H](C1CC1)n1cc(Cl)nc(Nc2ccc(C)cc2C)c1=O` came in with an IC50 of 6.6 nM.

`COC[C@@H](C1CC1)n1cc(Cl)nc(Nc2cc(C)c(OCc3ccccc3)cc2C)c1=O` gave an IC50 of 910 nM. Against the preceding compound, the IC50 is about 140-fold higher.

Regarding `CC[C@H](C1CC1)n1cc(Cl)nc(Nc2cc(C)c(OC)cc2C)c1=O`, the IC50 amounted to 0.27 nM.

`COc1cc(Br)c2c(c1)CCN2c1nc(Cl)cn([C@H](C)C2CC2)c1=O` showed an IC50 of 0.94 nM.

As for `COc1cc(C)c(Nc2nc(Cl)cn([C@@H](CO)C3CC3)c2=O)cc1C`, the IC50 is 10 nM.

In turn, `CC[C@H](C1CC1)n1cc(Cl)nc(Nc2ccc(Cl)cc2)c1=O` had an IC50 of 180 nM.

With `Cc1cc(C)c(Nc2nc(Cl)cn([C@H](C)C3CC3)c2=O)c(C)c1`, the IC50 turned out to be 1.7 nM.

The compound `CCOc1cc(C)c(Nc2nc(Cl)cn([C@@H](COC)C3CC3)c2=O)cc1C` gave an IC50 of 1.5 nM.

In turn, `COc1cc(Br)c2c(c1)OCCN2c1nc(Cl)cn([C@H](C)C2CC2)c1=O` came in with an IC50 of 19 nM.

Turning to `CC[C@H](C1CC1)n1cc(Cl)nc(Nc2c(C)cc(Cl)cc2Cl)c1=O`, the IC50 amounted to 0.53 nM.

`CC[C@H](C1CC1)n1cc(Cl)nc(Nc2c(C)cccc2Cl)c1=O` showed an IC50 of 9.3 nM.

`COc1ccc(Nc2nc(Br)cn([C@H](C)C3CC3)c2=O)c(C(F)(F)F)n1` gave a half-maximal inhibitory concentration (IC50) of 1.2 nM.

The compound `C[C@H](C1CC1)n1cc(Cl)nc(Nc2c(Cl)cc(C#N)cc2Cl)c1=O` displayed an IC50 of 2.4 nM.
